Source: ChEMBL document CHEMBL4190388, “Discovery and Optimization of Indolyl-Containing 4-Hydroxy-2-Pyridone Type II DNA Topoisomerase Inhibitors Active against Multidrug Resistant Gram-negative Bacteria” (J Med Chem, 2018)
Converted amounts (≈) assume the structure as drawn.

Key:
Escherichia coli [1] = assay: Antibacterial activity against multidrug resistant Escherichia coli by broth microdilution method; type: functional; details: Escherichia coli
Outline: (§1)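 MICs were determined by CLSI broth methods, except that organisms were grown in brain–heart–infusion medium. The panel comprised wild-type and resistant E. coli and A. baumannii strains, including 12 strains whose details are given by reference.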

Acinetobacter baumannii [2] = assay: Antibacterial activity against fluoroquinolone resistant Acinetobacter baumannii isolate MMX2240 by CLSI M100-S17 protocol based method; type: functional
Escherichia coli [3] = assay: Antibacterial activity against beta-lactam resistant Escherichia coli by broth microdilution method; type: functional; details: Escherichia coli; outline: as §1
Acinetobacter baumannii [4] = assay: Antibacterial activity against wild type Acinetobacter baumannii ATCC BAA-747 by CLSI M100-S17 protocol based method; type: functional
[5] = Oral bioavailability in CD1 mouse plasma by LC-MS/MS analysis; type: ADME, organism-based
Escherichia coli [6] = assay: Antibacterial activity against Escherichia coli infected in cyclophosphamide treated neutropenic CD1 mouse septicemia model assessed as mouse survival at 20 mg/kg, iv dosed at 1 hr post infection followed by redosing at 5 hrs post infection measured at 96 hrs post infection relative to control; type: functional
Outline: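 Female CD-1 mice were made neutropenic with cyclophosphamide ip, 150 mg/kg on day −4 and 100 mg/kg on day −1. […] Compound was given iv in 3% DMSO/saline at 1 and 5 h postinfection, n = 6 per group. Percent survival was scored at 96 h postinfection.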

Escherichia coli [7] = assay: Antibacterial activity against fluoroquinolone resistant Escherichia coli SKM18 by CLSI M100-S17 protocol based method; type: functional
Acinetobacter baumannii [8] = assay: Antibacterial activity against carbapenem resistant Acinetobacter baumannii by broth microdilution method; type: functional; details: Acinetobacter baumannii; outline: as §1
Escherichia coli [9] = assay: Antibacterial activity against wild type Escherichia coli ATCC 25922 in presence of HSA by CLSI M100-S17 protocol based method; type: functional
Escherichia coli [10] = assay: Antibacterial activity against wild type Escherichia coli ATCC 25922 by CLSI M100-S17 protocol based method; type: functional
Escherichia coli [11] = assay: Antibacterial activity against wild type Escherichia coli by broth microdilution method; type: functional; outline: as §1
Escherichia coli [12] = assay: Selectivity ratio of MIC for wild type Escherichia coli ATCC 25922 in presence of HSA to MIC for wild type Escherichia coli ATCC 25922; type: functional
Mus musculus [13] = assay: Terminal half life in CD1 mouse plasma at 10 mg/kg, iv by LC-MS/MS analysis; type: ADME, organism-based; details: in vivo
Escherichia coli [14] = assay: Antibacterial activity against quinolone resistant Escherichia coli by broth microdilution method; type: functional; details: Escherichia coli; outline: as §1
Klebsiella pneumoniae = assay: Antibacterial activity against wild type Klebsiella pneumoniae ATCC 35657 by CLSI M100-S17 protocol based method; type: functional
Acinetobacter baumannii [15] = assay: Antibacterial activity against quinolone resistant Acinetobacter baumannii by broth microdilution method; type: functional; details: Acinetobacter baumannii; outline: as §1
Escherichia coli [16] = assay: Antibacterial activity against quinolone resistance Escherichia coli isolate ELZ4251 harboring gyrA/parC mutant by CLSI M100-S17 protocol based method; type: functional
Mus musculus [17] = assay: AUC (0 to 24 hrs) in CD1 mouse plasma at 10 mg/kg, iv by LC-MS/MS analysis; type: ADME, organism-based; set-up: time < 24 hr, dose 10 mg/kg, route intravenous; details: in vivo
Outline: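 CD-1 mice given a single 10 mg/kg iv dose (n = 3), in either 10% DMSO plus 1% Tween 80 in pH 8.0 phosphate buffer or 20% (2-hydroxypropyl)-β-cyclodextrin in pH 4.0 citrate buffer; plasma exposure measured.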

Mus musculus [18] = assay: Volume of distribution at steady state in CD1 mouse plasma at 10 mg/kg, iv by LC-MS/MS analysis; type: ADME, organism-based; details: in vivo
Acinetobacter baumannii [19] = assay: Antibacterial activity against beta-lactam resistant Acinetobacter baumannii by broth microdilution method; type: functional; details: Acinetobacter baumannii; outline: as §1
Acinetobacter baumannii [20] = assay: Antibacterial activity against aminoglycoside resistant Acinetobacter baumannii by broth microdilution method; type: functional; details: Acinetobacter baumannii; outline: as §1
Escherichia coli [21] = assay: Antibacterial activity against aminoglycoside resistant Escherichia coli by broth microdilution method; type: functional; details: Escherichia coli; outline: as §1
Acinetobacter baumannii [22] = assay: Antibacterial activity against wild type Acinetobacter baumannii by broth microdilution method; type: functional; outline: as §1
Acinetobacter baumannii [23] = assay: Antibacterial activity against multidrug resistant Acinetobacter baumannii by broth microdilution method; type: functional; details: Acinetobacter baumannii; outline: as §1
[24] = Fraction unbound in mouse plasma at 1 uM by equilibrium dialysis method; type: ADME, cell-free

CC(C)NCc1cc2cc3c(cc2n1C)CCCc1c-3[nH]c(=O)c(C(=O)O)c1O
MIC50 (Escherichia coli [1]): 0.5 µg/mL (≈ 1.26 µM) | MIC90 (Escherichia coli [1]): 1 µg/mL (≈ 2.53 µM) | MIC (Escherichia coli [1]; read-out: MIC): 0.25 to 1 µg/mL (≈ 0.632 to 2.53 µM) | MIC (Acinetobacter baumannii [2]): 0.78 µg/mL (≈ 1.97 µM) | MIC50 (Escherichia coli [3]): 0.5 µg/mL (≈ 1.26 µM) | MIC90 (Escherichia coli [3]): 1 µg/mL (≈ 2.53 µM) | MIC (Escherichia coli [3]; read-out: MIC): 0.25 to 1 µg/mL (≈ 0.632 to 2.53 µM) | MIC (Acinetobacter baumannii [4]): 0.78 µg/mL (≈ 1.97 µM) | bioavailability [5]: 44% | survival at 20 mg/kg (Escherichia coli [6]): 83% | MIC (Escherichia coli [7]): 0.39 µg/mL (≈ 0.986 µM) | MIC50 (Acinetobacter baumannii [8]): 2 µg/mL (≈ 5.06 µM) | MIC90 (Acinetobacter baumannii [8]): 16 µg/mL (≈ 40.5 µM) | MIC (Acinetobacter baumannii [8]; read-out: MIC): 0.25 to 32 µg/mL (≈ 0.632 to 80.9 µM) | MIC (Escherichia coli [9]): 3.1 µg/mL | MIC (Escherichia coli [10]): 0.78 µg/mL (≈ 1.97 µM) | MIC50 (Escherichia coli [11]): 0.5 µg/mL (≈ 1.26 µM) | MIC90 (Escherichia coli [11]): 1 µg/mL (≈ 2.53 µM) | Ratio (Escherichia coli [12]): 4 - 16 | beta t1/2 (Mus musculus [13]): 11 h | MIC50 (Escherichia coli [14]): 0.5 µg/mL (≈ 1.26 µM) | MIC90 (Escherichia coli [14]): 1 µg/mL (≈ 2.53 µM) | MIC (Escherichia coli [14]; read-out: MIC): 0.25 to 1 µg/mL (≈ 0.632 to 2.53 µM) | MIC (Klebsiella pneumoniae): 0.78 µg/mL (≈ 1.97 µM) | MIC50 (Acinetobacter baumannii [15]): 2 µg/mL (≈ 5.06 µM) | MIC90 (Acinetobacter baumannii [15]): 16 µg/mL (≈ 40.5 µM) | MIC (Acinetobacter baumannii [15]; read-out: MIC): 0.25 to 32 µg/mL (≈ 0.632 to 80.9 µM) | MIC (Escherichia coli [16]): 1.6 µg/mL (≈ 4.05 µM) | AUC (Mus musculus [17]): 1.81 µg·h/mL | Vdss (Mus musculus [18]): 69 L/kg | MIC50 (Acinetobacter baumannii [19]): 2 µg/mL (≈ 5.06 µM) | MIC90 (Acinetobacter baumannii [19]): 16 µg/mL (≈ 40.5 µM) | MIC (Acinetobacter baumannii [19]; read-out: MIC): 0.25 to 32 µg/mL (≈ 0.632 to 80.9 µM) | MIC50 (Acinetobacter baumannii [20]): 2 µg/mL (≈ 5.06 µM) | MIC90 (Acinetobacter baumannii [20]): 16 µg/mL (≈ 40.5 µM) | MIC (Acinetobacter baumannii [20]; read-out: MIC): 0.25 to 32 µg/mL (≈ 0.632 to 80.9 µM) | MIC50 (Escherichia coli [21]): 0.5 µg/mL (≈ 1.26 µM) | MIC90 (Escherichia coli [21]): 1 µg/mL (≈ 2.53 µM) | MIC (Escherichia coli [21]; read-out: MIC): 0.25 to 1 µg/mL (≈ 0.632 to 2.53 µM) | MIC50 (Acinetobacter baumannii [22]): 2 µg/mL (≈ 5.06 µM) | MIC90 (Acinetobacter baumannii [22]): 16 µg/mL (≈ 40.5 µM) | MIC50 (Acinetobacter baumannii [23]): 2 µg/mL (≈ 5.06 µM) | MIC90 (Acinetobacter baumannii [23]): 16 µg/mL (≈ 40.5 µM) | MIC (Acinetobacter baumannii [23]; read-out: MIC): 0.25 to 32 µg/mL (≈ 0.632 to 80.9 µM) | Fu [24]: 0.16
